From PMC2692962 (Journal of molecular biology, 2009)

How the values were obtained:
[1] = molecular target: T1, NS3h_1b(con1) HCV helicase (Hepatitis C virus genotype 1b, UniProt Q9WMX2); assay: Molecular beacon based helicase assay; assay type: biochemical; details: for DNA unwinding rate, times faster than ATP: 0.5 mM NTP, 2 mM MgCl2, 25 nM NS3h, 22 °C; for unwinding rate, % of that seen with ATP: 0.5 mM NTP analog, 2 mM MgCl2, initial rates; for Vmax, Michaelis-Menten / Km: data at or below 1 mM NTP; for Vmax, substrate inhibition model: global fit to equation (2); for Km: read-out: Km, Michaelis-Menten; for ability of divalent metal to support DNA unwinding: metal replacing Mg^2+
[2] = molecular target: T1, NS3h_1b(con1) HCV helicase; assay: Single-turnover MBHA; assay type: biochemical; details: for Afast / kfast / Aslow / kslow: 0.5 mM NTP
Summary of the method: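 Enzyme (50 nM NS3h) and 10 nM 17 bp Cy5 beacon DNA substrate in 50 mM MOPS pH 6.5 with 4 mM MgCl2 were rapidly mixed 1:1 with 1.0 mM NTP plus 2 μM dT20 trap. Fluorescence gave substrate remaining, corrected against a substrate-free blank and pre-NTP signal. Product (5 nM minus remaining) was fit to a two-phase first-order equation. Three independent reactions were run.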

[3] = system: HCV helicase; details: ref Locatelli et al.; cited from earlier work
[4] = molecular target: T1, NS3h_1b(con1) HCV helicase; assay: ATP hydrolysis assay; assay type: biochemical; details: for ATP hydrolysis in the absence of RNA: no nucleic acid, 100 nM NS3h, versus rate without added metal; for ATP hydrolysis in the absence of RNA / ATP hydrolysis in the presence of RNA: 2 mM ATP, 37 °C; for ATP hydrolysis in the presence of RNA: 0.1 mg/ml poly(U), 15 nM NS3h; for ATP hydrolyzed for each 25 bp duplex separated: MBHA conditions, 25 nM NS3h, 1.25 mM metal; for ATP hydrolyzed for each 25 bp duplex separated / rate of ATP hydrolysis: 1 mM ATP; for rate of ATP hydrolysis: in MBHA, 25 nM NS3h_1b(con1), 1.25 mM metal chloride, triplicate; for ATP hydrolyzed in the time needed to separate a single base pair: steady state unwinding versus ATP hydrolysis, only divalent cation present
[5] = molecular target: T1, NS3h_1b(con1) HCV helicase; assay: mantADP; assay type: binding; details: FRET, metal replacing Mg^2+
[6] = system: full-length NS3; details: ref Wardell et al.; cited from earlier work
[7] = system: HCV helicase; details: ref Kyono et al.; cited from earlier work
[8] = 17 base pairs substrate, two-phase fit

T1 sequence (Q9WMX2 1192-1657): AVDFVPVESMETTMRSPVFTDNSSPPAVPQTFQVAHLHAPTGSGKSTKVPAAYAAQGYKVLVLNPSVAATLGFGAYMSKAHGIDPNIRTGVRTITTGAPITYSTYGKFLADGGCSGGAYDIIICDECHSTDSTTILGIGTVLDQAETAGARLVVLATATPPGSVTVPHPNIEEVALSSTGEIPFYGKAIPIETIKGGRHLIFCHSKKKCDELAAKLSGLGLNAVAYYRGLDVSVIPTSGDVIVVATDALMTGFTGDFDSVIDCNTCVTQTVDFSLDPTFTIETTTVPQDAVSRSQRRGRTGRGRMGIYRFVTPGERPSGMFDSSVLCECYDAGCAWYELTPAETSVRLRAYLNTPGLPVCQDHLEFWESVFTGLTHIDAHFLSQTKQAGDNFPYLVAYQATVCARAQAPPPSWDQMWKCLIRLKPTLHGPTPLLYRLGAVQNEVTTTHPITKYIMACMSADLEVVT

Nc1ncnc2c1ncn2[C@H]1CC[C@@H](CO[P@@](=O)(O)O[P@](=O)(O)OP(=O)(O)O)O1 [2′,3′-ddATP]
DNA unwinding rate, times faster than ATP [1]: 2.7 fold

Nc1ncnc2c1ncn2[C@@H]1O[C@H](COP(=O)(O)OP(=O)(O)OP(=O)(O)O)[C@@H](O)[C@H]1F [2′-F-ATP]
unwinding rate, % of that seen with ATP [1]: 145%

CO[C@@H]1[C@H](O)[C@@H](COP(=O)(O)OP(=O)(O)OP(=O)(O)O)O[C@H]1n1cnc2c(N)ncnc21 [2′-O-methyl-ATP]
unwinding rate, % of that seen with ATP [1]: 34%

Nc1ncnc2c1ncn2[C@@H]1O[C@H](COP(=O)(O)OP(=O)(O)OP(=O)(O)O)[C@@H](O)[C@@H]1O [2′-ara-ATP]
unwinding rate, % of that seen with ATP [1]: practically the same unwinding rates as ATP

[N-]=[N+]=NC1C(O)C(COP(=O)(O)OP(=O)(O)OP(=O)(O)O)OC1n1cnc2c(N)ncnc21 (stereo not shown) [2′-azido-ATP]
unwinding rate, % of that seen with ATP [1]: 61%

Nc1ncnc2c1ncn2[C@@H]1O[C@H](COP(=O)(O)OP(=O)(O)OP(=O)(O)O)C[C@H]1O [3′-dATP]
DNA unwinding rate, times faster than ATP [1]: 3 fold

Nc1ncnc2c1ncn2[C@@H]1O[C@H](COP(=O)(O)OP(=O)(O)OP(=O)(O)O)[C@@H](O)[C@H]1O [ATP]
Afast ([2]; 17 base pairs substrate): 3.1 ± 0.02 nM
kfast ([2]; 17 base pairs substrate): 8.4 ± 0.1 min⁻¹
Aslow [2, 8]: 0.70 ± 0.04 nM
kslow [2, 8]: 0.28 ± 0.05 min⁻¹
Afast ([2]; 30 base pairs substrate): 1.8 ± 0.03 nM
Aslow ([2]; 30 base pairs substrate): 1.2 ± 0.03 nM
kfast ([2]; 30 base pairs substrate): 3.1 ± 0.1 min⁻¹
kslow ([2]; 30 base pairs substrate): 0.46 ± 0.03 min⁻¹
unwinding, times better than dATP [3]: 100 times
Vmax, Michaelis-Menten ([1]; 0.25 mM free Mg^2+): 0.79 nM/min
Vmax ([1]; equation (3), ATP and GTP both present): 1.6 nM/min
Vmax, substrate inhibition model ([1]; 0.25 mM free Mg^2+): 10 nM/min
Ki ([1]; read-out: Ki (ATP), equation (3), ATP and GTP both present): 0.69 mM
Km ([1]; 0.25 mM free Mg^2+): 70 µM

[Ca+2] [Ca^2+]
ability of divalent metal to support DNA unwinding ([1]; data not shown): did not support
ATP hydrolysis in the absence of RNA [4]: inhibited the rate of hydrolysis

[Co+2] [Co^2+]
ability of divalent metal to support DNA unwinding ([1]; data not shown): did not support
ATP hydrolysis in the presence of RNA [4]: supported hydrolysis
ATP hydrolysis in the absence of RNA [4]: inhibited the rate of hydrolysis

Nc1nc2c(ncn2[C@@H]2O[C@H](COP(=O)(O)OP(=O)(O)OP(=O)(O)O)[C@@H](O)[C@H]2O)c(=O)[nH]1 [GTP]
reaction amplitude, times less than in ATP fueled reactions ([2]; 17 base pair substrate): 7 times
Afast ([2]; 17 base pairs substrate): 0.42 ± 0.03 nM
kfast ([2]; 17 base pairs substrate): 8.3 ± 1.9 min⁻¹
Afast ([2]; 30 base pairs substrate): 0.58 ± 0.08 nM
Aslow ([2]; 30 base pairs substrate): 0.11 ± 0.05 nM
kfast ([2]; 30 base pairs substrate): 0.61 ± 0.06 min⁻¹
kslow ([2]; 30 base pairs substrate): 0.62 ± 0.08 min⁻¹
Vmax, Michaelis-Menten ([1]; 0.25 mM free Mg^2+): 0.05 nM/min
Kii (GTP) ([1]; equation (3), GTP as non-competitive inhibitor of ATP fueled unwinding): 0.65 mM
Vmax, substrate inhibition model ([1]; 0.25 mM free Mg^2+): 0.41 nM/min
Km ([1]; 0.25 mM free Mg^2+): 410 µM

Nc1ncnc2c1ncn2[C@@H]1O[C@H](COP(=O)([O-])OP(=O)([O-])OP(=O)(O)O)[C@@H](O)[C@H]1O.[Mg+2] [Mg(ATP)^2−]
maximal steady state unwinding rate ([1]; 25 nM NS3h): 0.8 nM/min
Vmax for unwinding, times faster than Mg(GTP)^2− ([1]; Michaelis-Menten fit, data up to 1 mM Mg(NTP)^2−, 0.25 mM free Mg^2+): 15 times
kcat of unwinding ([1]; calculated from maximal steady state rate at 25 nM NS3h, assumes monomer): 0.000533 s⁻¹

[Cl-].[Cl-].[Mg+2] [Mg^2+, MgCl2]
ATP hydrolysis in the presence of RNA [4]: supported hydrolysis
ATP hydrolyzed for each 25 bp duplex separated [4]: about 1,000 ATP
rate of ATP hydrolysis [4]: 629 ± 5.4 nM/min
ATP hydrolysis in the absence of RNA [4]: enhanced hydrolysis
ATP hydrolyzed in the time needed to separate a single base pair [4]: about 40 ATP

Nc1ncnc2c1ncn2C1OC(COP(=O)([O-])OP(=O)([O-])OP(=O)([O-])[O-])C(O)C1O.[Mn+2] (stereo not shown) [Mn(ATP)^2−]
hydrolysis by the open form, times slower than Mg(ATP)^2− ([4]; enzyme not bound to RNA): at least 100 times

[Cl][Mn][Cl] [Mn^2+, MnCl2]
formation of enzyme-metal-NTP complex [5]: formed an enzyme-metal-NTP complex
MBHA substrate unwound, times faster than with Mg^2+ ([1]; 25 nM NS3h_1b(con1), 1 mM ATP, 1.25 mM MgCl2 or MnCl2): about 14 times
ability of divalent metal to support DNA unwinding ([1]; data not shown): could fuel unwinding
ATP hydrolysis in the presence of RNA [4]: supported hydrolysis
ATP hydrolyzed for each 25 bp duplex separated [4]: about 75 ATP
rate of ATP hydrolysis [4]: 605 ± 4 nM/min
ATP hydrolysis in the absence of RNA [4]: inhibited the rate of hydrolysis
ATP hydrolyzed in the time needed to separate a single base pair [4]: 3 ATP

[Cl-].[Na+] [NaCl]
IC50 ([1]; read-out: IC50, inhibition of NS3h catalyzed DNA unwinding, MBHA, data not shown): 15 mM

O=c1[nH]c(=O)c2ncn([C@@H]3O[C@H](COP(=O)(O)OP(=O)(O)OP(=O)(O)O)[C@@H](O)[C@H]3O)c2[nH]1 [XTP, Xanthosine triphosphate]
unwinding rate, % of that seen with ATP [1]: 7%

[Cl-].[Cl-].[Zn+2] [Zn^2+, ZnCl2]
formation of enzyme-metal-NTP complex [5]: formed an enzyme-metal-NTP complex
ability of divalent metal to support DNA unwinding ([1]; data not shown): did not support
ATP hydrolysis in the presence of RNA [4]: supported hydrolysis
ATP hydrolysis in the absence of RNA [4]: inhibited the rate of hydrolysis

Nc1ncnc2c1ncn2[C@H]1C[C@H](O)[C@@H](COP(=O)(O)OP(=O)(O)OP(=O)(O)O)O1 [dATP]
unwinding relative to that observed with ATP [6]: 60%
use of dATP compared with ATP for unwinding [7]: used equally well

Cc1cn([C@H]2C[C@H](O)[C@@H](COP(=O)(O)OP(=O)(O)OP(=O)(O)O)O2)c(=O)[nH]c1=O [dTTP]
Afast ([2]; 17 base pairs substrate): 3.4 ± 0.4 nM
kfast ([2]; 17 base pairs substrate): 9.1 ± 0.4 min⁻¹
Aslow [2, 8]: 0.48 ± 0.03 nM
kslow [2, 8]: 0.28 ± 0.06 min⁻¹
Afast ([2]; 30 base pairs substrate): 2.6 ± 0.03 nM
Aslow ([2]; 30 base pairs substrate): 0.66 ± 0.02 nM
kfast ([2]; 30 base pairs substrate): 4.8 ± 0.3 min⁻¹
kslow ([2]; 30 base pairs substrate): 0.50 ± 0.02 min⁻¹
DNA unwinding rate, times faster than ATP [1]: about 3 fold
Vmax, Michaelis-Menten ([1]; 0.25 mM free Mg^2+): 5.3 nM/min
Vmax, substrate inhibition model ([1]; 0.25 mM free Mg^2+): 50 nM/min
Km ([1]; 0.25 mM free Mg^2+): 300 µM
